# What was measured:
# [1] = system: Rattus norvegicus; assay: Antiinflammatory activity in Wistar rat assessed as inhibition of carrageenan-induced paw edema at 0.05 mmol/kg, po administered 30 mins prior challenge measured after 5 hrs; assay type: functional
# Outline: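 Wistar rats of either sex, 150–175 g, fasted 16 h, 6 per group. Dosed orally at 0.05 mmol/kg, suspended in 1% CMC in water (10 ml/kg). 30 min later, 0.1 ml of 1% carrageenan in saline injected subplantar into the left hind paw. Paw volume read by plethysmometer at 0, 3 and 5 h. % inhibition = (1 − Vt/Vc) × 100 against the vehicle group.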
# [2] = system: TK-10; assay: Growth inhibition of human TK10 cells assessed as cell growth at 10 uM after 48 hrs by sulforhodamine B assay; assay type: functional; details: TK-10, 48 h, read-out: Activity
# Outline: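 Single-dose NCI screen. Tumor lines were cultured in medium with 5% fetal calf serum and 2 mM L-glutamine, preincubated 24 h, then given compound in DMSO. After 48 h continuous exposure, cell growth was estimated by sulforhodamine B protein assay.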
# [3] = system: RXF 393; assay: Growth inhibition of human RXF393 cells assessed as cell growth at 10 uM after 48 hrs by sulforhodamine B assay; assay type: functional; details: RXF 393, 48 h, read-out: Activity
# [4] = system: CAKI-1; assay: Growth inhibition of human CAKI-1 cells assessed as cell growth at 10 uM after 48 hrs by sulforhodamine B assay; assay type: functional; details: CAKI-1, 48 h, read-out: Activity
# [5] = system: SK-OV-3; assay: Growth inhibition of human SKOV3 cells assessed as cell growth at 10 uM after 48 hrs by sulforhodamine B assay; assay type: functional; details: SK-OV-3, 48 h, read-out: Activity
# [6] = Growth inhibition of human NCI-ADR-RES cells assessed as cell growth at 10 uM after 48 hrs by sulforhodamine B assay; assay type: functional; details: read-out: Activity
# [7] = system: OVCAR-4; assay: Growth inhibition of human OVCAR4 cells assessed as cell growth at 10 uM after 48 hrs by sulforhodamine B assay; assay type: functional; details: OVCAR-4, 48 h, read-out: Activity
# [8] = system: IGROV-1; assay: Growth inhibition of human IGROV1 cells assessed as cell growth at 10 uM after 48 hrs by sulforhodamine B assay; assay type: functional; details: IGROV-1, 48 h, read-out: Activity
# [9] = system: SK-MEL-28; assay: Growth inhibition of human SK-MEL-28 cells assessed as cell growth at 10 uM after 48 hrs by sulforhodamine B assay; assay type: functional; details: SK-MEL-28, 48 h, read-out: Activity
# [10] = system: SNB-75; assay: Growth inhibition of human SNB75 cells assessed as cell growth at 10 uM after 48 hrs by sulforhodamine B assay; assay type: functional; details: SNB-75, 48 h, read-out: Activity
# [11] = system: SF-295; assay: Growth inhibition of human SF295 cells assessed as cell growth at 10 uM after 48 hrs by sulforhodamine B assay; assay type: functional; details: SF-295, 48 h, read-out: Activity
# [12] = Growth inhibition of human EKVX cells assessed as cell growth at 10 uM after 48 hrs by sulforhodamine B assay; assay type: functional; details: read-out: Activity
# [13] = system: HL-60(TB); assay: Growth inhibition of human HL-60(TB) cells assessed as cell growth at 10 uM after 48 hrs by sulforhodamine B assay; assay type: functional; details: HL-60, 48 h, read-out: Activity
# [14] = system: MCF7; assay: Growth inhibition of human MCF7 cells after 48 hrs by sulforhodamine B assay; assay type: functional; details: MCF7, 48 h
# Outline: (§1)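 NCI 60-cell-line panel grown in RPMI-type medium with 5% fetal calf serum and 2 mM L-glutamine. Cells preincubated 24 h, then exposed continuously for 48 h to compound in DMSO at 10^-4 to 10^-8 M (five 10-fold levels). Growth read by SRB protein stain. GI50 is the concentration giving a 50% reduction in net protein increase relative to control cells.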
# [15] = system: TK-10; assay: Growth inhibition of human TK10 cells after 48 hrs by sulforhodamine B assay; assay type: functional; details: TK-10, 48 h
# Outline: (§2)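 NCI 60-line panel. Cells were grown in medium with 5% fetal calf serum and 2 mM L-glutamine and preincubated 24 h in plates. Compound in DMSO was added at 10^-4 to 10^-8 M (five 10-fold levels), with continuous exposure for 48 h. Growth was read by SRB protein staining. GI50 is the concentration giving 50% reduction in net protein increase versus control cells.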
# [16] = system: RXF 393; assay: Growth inhibition of human RXF393 cells after 48 hrs by sulforhodamine B assay; assay type: functional; details: RXF 393, 48 h
# Outline: (§3)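 NCI 60-cell-line panel. Cells were grown in medium with 5% fetal calf serum and 2 mM L-glutamine, then preincubated 24 h in plates. Compounds were added from DMSO at five 10-fold concentrations from 100 to 0.01 µM and left on cells continuously for 48 h. Cell growth was read by sulforhodamine B protein stain. GI50 is the concentration that halves net protein increase relative to control cells.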
# [17] = system: A498; assay: Growth inhibition of human A498 cells after 48 hrs by sulforhodamine B assay; assay type: functional; details: A498, 48 h; outline: as §1
# [18] = system: ACHN; assay: Growth inhibition of human ACHN cells after 48 hrs by sulforhodamine B assay; assay type: functional; outline: as §1
# [19] = system: SK-MEL-5; assay: Growth inhibition of human SK-MEL-5 cells after 48 hrs by sulforhodamine B assay; assay type: functional; details: SK-MEL-5, 48 h; outline: as §3
# [20] = system: SNB-19; assay: Growth inhibition of human SNB19 cells after 48 hrs by sulforhodamine B assay; assay type: functional; details: SNB-19, 48 h; outline: as §3
# [21] = system: SF-539; assay: Growth inhibition of human SF539 cells after 48 hrs by sulforhodamine B assay; assay type: functional; details: SF-539, 48 h; outline: as §3
# [22] = system: SW-620; assay: Growth inhibition of human SW620 cells after 48 hrs by sulforhodamine B assay; assay type: functional; details: SW-620, 48 h; outline: as §2
# [23] = system: NCI-H460; assay: Growth inhibition of human NCI-H460 cells after 48 hrs by sulforhodamine B assay; assay type: functional; details: NCI-H460, 48 h; outline: as §3
# [24] = system: HOP-92; assay: Growth inhibition of human HOP92 cells after 48 hrs by sulforhodamine B assay; assay type: functional; details: HOP-92, 48 h; outline: as §1
# [25] = system: SR; assay: Growth inhibition of human SR cells after 48 hrs by sulforhodamine B assay; assay type: functional; outline: as §3
# [26] = system: MOLT-4; assay: Growth inhibition of human MOLT4 cells after 48 hrs by sulforhodamine B assay; assay type: functional; details: MOLT-4, 48 h; outline: as §3
# [27] = system: K562; assay: Growth inhibition of human K562 cells after 48 hrs by sulforhodamine B assay; assay type: functional; details: K562, 48 h; outline: as §1
# [28] = system: CCRF-CEM; assay: Growth inhibition of human CCRF-CEM cells after 48 hrs by sulforhodamine B assay; assay type: functional, cell-based; outline: as §1
# [29] = read-out: LC50 (the source's name)
smiles,measurement,setting,value
CCc1ccc(C2=NN(c3ccc(S(C)(=O)=O)cc3)C(=O)CC2)cc1,inhibition in vivo at 50 µmol/kg,[1],65.7%
same,growth at 10 µM,[2],71.1%
same,growth at 10 µM,[3],27.4%
same,growth at 10 µM,[4],16.6%
same,growth at 10 µM,[5],28.7%
same,growth at 10 µM,[6],6.7%
same,growth at 10 µM,[7],76.2%
same,growth at 10 µM,[8],37.4%
same,growth at 10 µM,[9],50.7%
same,growth at 10 µM,[10],16.7%
same,growth at 10 µM,[11],9.24%
same,growth at 10 µM,[12],60.4%
same,growth at 10 µM,[13],6.73%
same,GI50,[14],3.13 µM
same,LC50 (concentration killing 50% of cells),[14],> 100 µM
same,TGI,[14],> 100 µM
same,GI50,[15],8.31 µM
same,TGI,[15],> 100 µM
same,CC50,[15]; [29],> 100 µM
same,GI50,[16],2.04 µM
same,LC50 (50% lethal concentration),[16],> 100 µM
same,TGI,[16],19.8 µM
same,GI50,[17],0.14 µM
same,TGI,[17],2.3 µM
same,CC50,[17]; [29],> 100 µM
same,GI50,[18],8.59 µM
same,LC50 (concentration killing 50% of starting cells),[18],> 100 µM
same,TGI,[18],> 100 µM
same,GI50,[19],1.48 µM
same,LC50,[19],35.7 µM
same,TGI,[19],11.2 µM
same,GI50,[20],0.13 µM
same,TGI,[20],> 100 µM
same,CC50,[20]; [29],> 100 µM
same,GI50,[21],2.35 µM
same,TGI,[21],18.9 µM
same,CC50,[21]; [29],> 100 µM
same,GI50,[22],43.1 µM
same,TGI,[22],> 100 µM
same,CC50,[22]; [29],> 100 µM
same,GI50,[23],0.82 µM
same,TGI,[23],36.9 µM
same,CC50,[23]; [29],> 100 µM
same,GI50,[24],1.58 µM
same,TGI,[24],9.88 µM
same,CC50,[24]; [29],> 100 µM
same,GI50,[25],5.65 µM
same,LC50,[25],> 100 µM
same,TGI,[25],40.3 µM
same,GI50,[26],3.52 µM
same,LC50,[26],> 100 µM
same,TGI,[26],6.75 µM
same,GI50,[27],0.42 µM
same,TGI,[27],> 100 µM
same,CC50,[27]; [29],> 100 µM
same,GI50,[28],2.31 µM
same,TGI,[28],> 100 µM
same,CC50,[28]; [29],> 100 µM

# — ChEMBL document CHEMBL2417474, “Synthesis, antiproliferative and anti-inflammatory activities of some novel 6-aryl-2-(p-(methanesulfonyl)phenyl)-4,5-dihydropyridazi-3(2H)-ones” (Eur J Med Chem, 2013)
